Test results published in ChEMBL document CHEMBL1145965, “4-Substituted 4-hydroxycyclohexa-2,5-dien-1-ones with selective activities against colon and renal cancer cell lines” (J Med Chem, 2003).

Legend:
SW-620 = assay: In vitro lethal concentration against least sensitive colon SW-620 cell line; format: functional; settings: Homo sapiens, read-out: LC50 (the source's name)
HT-29 = assay: Inhibitory activity against HT-29 colon cancer cell line; format: functional, cell-based; settings: Homo sapiens
Summary of the method: (§1)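 Cells grown in RPMI 1640 with 2 mM L-glutamine and 10% fetal calf serum, 37 °C, 5% CO2. Seeded at 5 × 10³ per well, 24 h adherence, then drug 0.1 nM–100 μM final (n = 8; DMSO stocks, dilutions in medium) for 72 h.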

[1] = tested on: Panel NCI-60 (60 carcinoma cell lines); assay: In vitro mean growth lethal concentration in colon subpanel against 60-cell panel; format: functional; settings: Homo sapiens, read-out: Mean LC50
HCT-116 [2] = assay: Inhibitory activity against HCT116 colon cancer cell line; format: functional, cell-based; settings: Homo sapiens; summary of the method: as §1
[3] = tested on: Panel NCI-60 (60 carcinoma cell lines); assay: In vitro mean growth lethal concentration against 60-cell panel; format: functional; settings: Homo sapiens, read-out: Mean LC50
ACHN = assay: In vitro lethal concentration against most sensitive ACHN cell line; format: functional; settings: Homo sapiens, read-out: LC50 (the source's name)
[4] = tested on: Panel NCI-60 (60 carcinoma cell lines); assay: In vitro mean growth lethal concentration in renal subpanel against 60-cell panel; format: functional; settings: Homo sapiens, read-out: Mean LC50
[5] = tested on: Panel NCI-60 (60 carcinoma cell lines); assay: In vitro mean growth inhibitory activity against 60-cell panel; format: functional; settings: Homo sapiens
HCT-116 [6] = assay: In vitro lethal concentration against most sensitive colon HCT116 cell line; format: functional; settings: Homo sapiens, read-out: LC50 (the source's name)
MCF7 = assay: Inhibitory activity against MCF-7 mammary carcinoma cell line; format: functional, cell-based; settings: Homo sapiens; summary of the method: as §1
MDA-MB-468 = assay: Inhibitory activity against MDA-468 mammary carcinoma cell line; format: functional, cell-based; settings: Homo sapiens; summary of the method: as §1
A549 = assay: Inhibitory activity against A549 lung adenocarcinoma cell line; format: functional, cell-based; settings: Homo sapiens; summary of the method: as §1

`O=C1C=CC(O)(c2ccccc2)C=C1` gave a CC50 (SW-620) of 51.3 µM, an IC50 (HT-29) of 3.63 µM and a CC50 [1] of 10.6 µM. For the same compound, the IC50 (HCT-116 [2]) was 2.22 µM, the CC50 [3] was 21.9 µM and the CC50 (ACHN) was 5.5 µM. The CC50 [4] was 16.7 µM, the GI50 [5] was 2.29 µM and the CC50 (HCT-116 [6]) was 6.31 µM.
Work on `COc1ccc2nc(C3(OC)C=CC(=NS(=O)(=O)c4ccc(C)cc4)C=C3)sc2c1` (stereo unspecified) yielded a CC50 (SW-620) of 77.6 µM, a CC50 [1] of 13.2 µM and a CC50 [3] of 18.6 µM. The CC50 (ACHN) was 8.32 µM, the CC50 [4] was 11.2 µM and the GI50 [5] was 1.91 µM. The CC50 (HCT-116 [6]) was 5.01 µM.
Work on `COC1(c2nc3ccc(F)cc3s2)C=CC(=NS(=O)(=O)c2ccc(C)cc2)C=C1` (stereo unspecified) yielded a CC50 (SW-620) greater than 100 µM, a CC50 [1] of 25.6 µM and a CC50 [3] of 30.2 µM. For the same compound, the CC50 (ACHN) was greater than 100 µM, the CC50 [4] was 19.1 µM and the GI50 [5] was 1.74 µM. For the same compound, the CC50 (HCT-116 [6]) was 5.25 µM.
In the case of `O=C1/C(=C\c2ccccc2)CC(O)(c2nc3ccccc3s2)C/C1=C/c1ccccc1` (stereo unspecified), the CC50 (SW-620) is reported as greater than 100 µM, the CC50 [1] is reported as 17.4 µM and the CC50 [3] is reported as 47.9 µM. For the same compound, the CC50 (ACHN) was 30.9 µM, the CC50 [4] was 37.2 µM and the GI50 [5] was 2.69 µM. For the same compound, the CC50 (HCT-116 [6]) was 5.37 µM.
Compound `O=C1C=CC(O)(c2cnc3ccccc3c2)C=C1` has a CC50 (SW-620) greater than 100 µM, an IC50 (HT-29) of 0.97 µM and a CC50 [1] of 15.8 µM. It also gave an IC50 (HCT-116 [2]) of 0.72 µM, a CC50 [3] of 15.8 µM and a CC50 (ACHN) of 15.1 µM. It also gave an IC50 (MCF7) of 0.77 µM, a CC50 [4] of 9.66 µM and a GI50 [5] of 1.07 µM. The CC50 (HCT-116 [6]) was 4.26 µM and the IC50 (MDA-MB-468) was 1.7 µM.
With `O=C1C=CC(O)(c2cc3ccccc3s2)c2ccccc21` (stereo unspecified) the CC50 (SW-620) was greater than 100 µM, the CC50 [1] was greater than 100 µM and the CC50 [3] was 70.8 µM. It also gave a CC50 (ACHN) greater than 100 µM, a CC50 [4] greater than 100 µM and a GI50 [5] of 2.29 µM. It also gave a CC50 (HCT-116 [6]) greater than 100 µM.
With `O=C1C=CC(O)(c2nc3ccccc3s2)C(Cl)=C1` (stereo unspecified) the CC50 (SW-620) was greater than 100 µM, the CC50 [1] was 2.31 µM and the CC50 [3] was 6.31 µM. The CC50 (ACHN) was 0.58 µM, the CC50 [4] was 1.8 µM and the GI50 [5] was 0.46 µM. For the same compound, the CC50 (HCT-116 [6]) was 0.68 µM.
`COC1(c2nc3ccc(C)cc3s2)C=CC(=NS(=O)(=O)c2ccc(C)cc2)C=C1` (stereo unspecified) was tested, and the CC50 (SW-620) was 95.5 µM, the CC50 [1] was 9.92 µM and the CC50 [3] was 19.5 µM. It also gave a CC50 (ACHN) of 6.92 µM, a CC50 [4] of 10.6 µM and a GI50 [5] of 1.2 µM. It also gave a CC50 (HCT-116 [6]) of 1.78 µM.
Work on `O=C1C=CC(O)(c2nc3ccccc3o2)C=C1` yielded a CC50 (SW-620) greater than 100 µM, an IC50 (HT-29) of 0.29 µM and an IC50 (A549) of 2.33 µM. The CC50 [1] was 1.13 µM, the IC50 (HCT-116 [2]) was 0.18 µM and the CC50 [3] was 7.08 µM. It also gave a CC50 (ACHN) of 4.9 µM, an IC50 (MCF7) of 0.39 µM and a CC50 [4] of 1.64 µM. For the same compound, the GI50 [5] was 0.46 µM, the CC50 (HCT-116 [6]) was 0.87 µM and the IC50 (MDA-MB-468) was 0.35 µM.
`O=C1C=CC(O)(c2cc3ccccc3o2)C=C1` was tested, and the CC50 (SW-620) was greater than 100 µM, the IC50 (HT-29) was 0.42 µM and the IC50 (A549) was 2.3 µM. It also gave a CC50 [1] of 3.66 µM, an IC50 (HCT-116 [2]) of 0.16 µM and a CC50 [3] of 7.24 µM. For the same compound, the CC50 (ACHN) was 1 µM, the CC50 [4] was 2.4 µM and the GI50 [5] was 0.52 µM. For the same compound, the CC50 (HCT-116 [6]) was 0.6 µM.
In the case of `O=C1C=CC(O)(c2nccs2)C=C1`, the CC50 (SW-620) is reported as 26.3 µM, the IC50 (HT-29) is reported as 0.72 µM and the CC50 [1] is reported as 14.5 µM. The IC50 (HCT-116 [2]) was 0.62 µM, the CC50 [3] was 14.5 µM and the CC50 (ACHN) was 7.94 µM. The CC50 [4] was 9.17 µM, the GI50 [5] was 1.35 µM and the CC50 (HCT-116 [6]) was 4.9 µM.
`O=C1C=CC(O)(c2cc3ccccc3s2)C=C1` showed a CC50 (SW-620) greater than 100 µM, an IC50 (HT-29) of 0.55 µM and an IC50 (A549) of 2.43 µM. The CC50 [1] was 1.69 µM, the IC50 (HCT-116 [2]) was 0.17 µM and the CC50 [3] was 5.75 µM. The CC50 (ACHN) was 0.33 µM, the CC50 [4] was 1.4 µM and the GI50 [5] was 0.25 µM. The CC50 (HCT-116 [6]) was 0.6 µM.
Work on `O=C1C=CC(O)(c2cc3ccccc3o2)c2ccccc21` (stereo unspecified) yielded a CC50 (SW-620) of 3.55 µM, a CC50 [1] of 7.76 µM and a CC50 [3] of 7.76 µM. It also gave a CC50 (ACHN) of 5.75 µM, a CC50 [4] of 6.48 µM and a GI50 [5] of 0.74 µM. For the same compound, the CC50 (HCT-116 [6]) was 4.9 µM.
For `O=C1CCC(O)(c2nc3ccccc3s2)CC1`, the CC50 (SW-620) was greater than 100 µM, the CC50 [1] was greater than 100 µM and the CC50 [3] was greater than 100 µM. The CC50 (ACHN) was greater than 100 µM, the CC50 [4] was greater than 100 µM and the GI50 [5] was greater than 100 µM. The CC50 (HCT-116 [6]) was greater than 100 µM.
In the case of `O=C1C=CC(O)(c2cccc3ccccc23)C=C1`, the CC50 (SW-620) is reported as greater than 100 µM, the IC50 (HT-29) is reported as 1.36 µM and the CC50 [1] is reported as 12.2 µM. For the same compound, the IC50 (HCT-116 [2]) was 0.42 µM, the CC50 [3] was 25.7 µM and the CC50 (ACHN) was 13.2 µM. It also gave an IC50 (MCF7) of 0.78 µM, a CC50 [4] of 17 µM and a GI50 [5] of 1.82 µM. For the same compound, the CC50 (HCT-116 [6]) was 5.37 µM and the IC50 (MDA-MB-468) was 1.77 µM.
In the case of `O=C1C=CC(O)(c2cccs2)C=C1`, the CC50 (SW-620) is reported as greater than 100 µM, the IC50 (HT-29) is reported as 1.25 µM and the CC50 [1] is reported as 32.5 µM. The IC50 (HCT-116 [2]) was 0.66 µM, the CC50 [3] was 30.9 µM and the CC50 (ACHN) was 35.5 µM. It also gave an IC50 (MCF7) of 0.57 µM, a CC50 [4] of 14.4 µM and a GI50 [5] of 1.78 µM. For the same compound, the CC50 (HCT-116 [6]) was 5.89 µM and the IC50 (MDA-MB-468) was 0.72 µM.
With `O=C1C=CC(O)(c2ccccn2)C=C1` the CC50 (SW-620) was greater than 100 µM, the IC50 (HT-29) was 0.46 µM and the CC50 [1] was 6.9 µM. It also gave an IC50 (HCT-116 [2]) of 0.55 µM, a CC50 [3] of 20.4 µM and a CC50 (ACHN) of 8.91 µM. For the same compound, the IC50 (MCF7) was 0.72 µM, the CC50 [4] was 11.3 µM and the GI50 [5] was 1.91 µM. It also gave a CC50 (HCT-116 [6]) of 5.24 µM and an IC50 (MDA-MB-468) of 1.5 µM.
Work on `COC1(c2nc3ccccc3s2)C=CC(=NS(=O)(=O)c2ccc(C)cc2)C=C1` (stereo unspecified) yielded a CC50 (SW-620) greater than 100 µM, a CC50 [1] greater than 100 µM and a CC50 [3] of 83.2 µM. It also gave a CC50 (ACHN) greater than 100 µM, a CC50 [4] greater than 100 µM and a GI50 [5] of 15.5 µM. For the same compound, the CC50 (HCT-116 [6]) was 44.7 µM.
With `COC1(c2nc3c(F)cccc3s2)C=CC(=NS(=O)(=O)c2ccc(C)cc2)C=C1` (stereo unspecified) the CC50 (SW-620) was 67.6 µM, the CC50 [1] was 26.9 µM and the CC50 [3] was 27.5 µM. The CC50 (ACHN) was 7.59 µM, the CC50 [4] was 14.4 µM and the GI50 [5] was 2.57 µM. For the same compound, the CC50 (HCT-116 [6]) was 57.5 µM.
For `O=C1C=CC(O)(c2ccc3ccccc3c2)C=C1`, the CC50 (SW-620) was greater than 100 µM, the IC50 (HT-29) was 2.5 µM and the CC50 [1] was 6.58 µM. The IC50 (HCT-116 [2]) was 0.82 µM, the CC50 [3] was 11.7 µM and the CC50 (ACHN) was 7.76 µM. It also gave an IC50 (MCF7) of 1.3 µM, a CC50 [4] of 4.68 µM and a GI50 [5] of 0.81 µM. For the same compound, the CC50 (HCT-116 [6]) was 4.47 µM and the IC50 (MDA-MB-468) was 1.4 µM.
`CC1=CC(O)(c2nc3ccccc3s2)C=C(C)C1=O` showed a CC50 (SW-620) greater than 100 µM, a CC50 [1] greater than 100 µM and a CC50 [3] greater than 100 µM. For the same compound, the CC50 (ACHN) was greater than 100 µM, the CC50 [4] was greater than 100 µM and the GI50 [5] was 38.2 µM. It also gave a CC50 (HCT-116 [6]) greater than 100 µM.
For `Oc1ccc(-c2nc3ccccc3s2)cc1`, the CC50 (SW-620) was greater than 100 µM, the CC50 [1] was greater than 100 µM and the CC50 [3] was greater than 100 µM. It also gave a CC50 (ACHN) greater than 100 µM, an IC50 (MCF7) of 69.4 µM and a CC50 [4] greater than 100 µM. The GI50 [5] was 33.9 µM, the CC50 (HCT-116 [6]) was greater than 100 µM and the IC50 (MDA-MB-468) was 0.4 µM.
